Screening results from PubChem.
Rows were chosen to be rich in hits. Some 3.8% of all compounds tested hit in one or more screens of this group.
Beta cell apopt: inhibitors of cytokine-induced beta cell apoptosis, primary screen, luminescence; protection from apoptosis, % (test concentration not listed); INS-1E cytokine-induced death, ATP luminescence, 48 h; percent of positive-control rescue, neutral wells zero; 0.8% of 300,000 active;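 active means Every replicate reaches about 75%, or at least half do and their mean reaches it too, limit read from the data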;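 further: 0% = cytokine-treated negative control wells and 100% = positive control rescue; higher means more ATP so stronger rescue from cytokine killing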
MC4R antagonist: MC4R antagonists of cAMP signaling, primary screen, cell-based, TR-FRET, antagonist arm of biased-ligand search. Melanocortin receptor 4 (Homo sapiens), P32245. MC4R-expressing cells, MTII-stimulated cAMP, LANCE TR-FRET. inhibition, % at 6.5 µM. 0.48% of 360,000 active;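 active means inhibition above its plate's cutoff, the mean of tested wells on that plate plus 3 SD, cut at about 29% in these data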;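 further: 0% = Melanotan II alone and 100% = Melanotan II plus saturating MCL0020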
Target sequence (P32245 whole entry, looked up): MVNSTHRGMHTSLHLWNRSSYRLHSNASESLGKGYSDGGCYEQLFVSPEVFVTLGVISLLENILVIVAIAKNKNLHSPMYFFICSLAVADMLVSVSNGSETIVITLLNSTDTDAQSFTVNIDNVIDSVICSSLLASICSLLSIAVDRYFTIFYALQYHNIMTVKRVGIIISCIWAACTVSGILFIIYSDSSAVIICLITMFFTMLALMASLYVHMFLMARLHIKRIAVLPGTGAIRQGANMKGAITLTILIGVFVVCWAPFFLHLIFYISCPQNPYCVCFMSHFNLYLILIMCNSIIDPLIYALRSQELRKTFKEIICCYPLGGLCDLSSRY
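Material – human MC4R-expressing U2OS cells · Repeats – no replicates · Detection – TR-FRET with Eu-cAMP and labeled anti-cAMP, 671 nm · Times – compound 30 min, challenge 1 h, detection 1 h · Compound – single nominal compound dose of 6.5 µM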
CSC inhib: cancer stem cell viability inhibitors, primary screen, luminescence; cancer stem cell-like cells viability; inhibition, % at 7.5 µM; 1.1% of 300,000 active; in the data active means inhibition above about 75%; tested in HMLE shEcad cells
MC4R barr agon: MC4R agonists recruiting beta-arrestin, primary screen, cell-based, luminescence, agonist arm of biased-ligand search; 0.98% of 360,000 active; U2OS MC4R beta-arrestin complementation; percent of melanotan II response, DMSO zero; activation, % at 8.9 µM; AID 540308, 2011;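 active means activation above a per-plate cutoff, the mean activation of sample wells on that plate plus 3 SD, cut at about 8% in these data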
ANO1 block: TMEM16A chloride channel inhibitors, primary screen, cell-based, HTS; Anoctamin-1 (Mus musculus), Q8BHY3; HEK293 TMEM16A/YFP iodide influx fluorescence, ionomycin; normalized B-score (activity score, 25-100; higher = stronger inhibition) at 10 µM; 1.2% of 310,000 active;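 active means ratio plate-corrected score three or more library SD toward inhibition, starting fluorescence score within five deviations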;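 further: score derived from kinetic fluorescence span divided by baseline fluorescence per well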
ANO1 activ: TMEM16A chloride channel activators or potentiators, primary screen, cell-based, HTS; HEK293 TMEM16A/YFP-H148Q/I152L, iodide quench fluorescence; hits give low values; AID 623877, 2012; 0.3% of 340,000 active; B-score at 10 µM; Anoctamin-1 (Mus musculus), Q8BHY3;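 active means fluorescence-ratio B-score plate-corrected deviation score at least 3 library SD below zero, with starting fluorescence score within 5 deviations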;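 further: channel opened by trigger with iodide after compound preincubation; score built on the fluorescence ratio of max minus min over baseline; more negative score means more quench and so TMEM16A activation or potentiation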
Starred values were filed as active, the others as inactive; i = inactive; / = not tested or not shown.

SMILES	Beta cell apopt	MC4R antagonist	CSC inhib	MC4R barr agon	ANO1 block	ANO1 activ
C[C@H](NC(=O)c1nc[nH]c1C(=O)N1CCN(C(=O)OC(C)(C)C)CC1)c1ccccc1	-2.3	13.2	17.7	1.0	/	-7.15*
Cc1cc(C)n(-c2ccc(C(=O)OCC(=O)NC(c3ccccc3)c3ccccc3)cc2)n1	/	20.0	/	9.3*	i	i
S=C(Nc1cccc(Cl)c1)N(CCCN1CCCC1)Cc1cccn1Cc1ccc(Cl)cc1	19.9	26.1	96.0*	-0.3	i	i
COc1ccc(NC(=O)C(=O)NCC2CCCN2S(=O)(=O)c2ccc(C)cc2)cc1 (stereo unspecified)	/	-26.6	59.8	-1.8	i	i
OCCCNc1c2ccccc2nc2ccccc12	109.1*	-3.3	31.9	-1.5	i	i
CC(=O)c1c(C)[nH]c(C(=O)Nc2c(C)n(C)n(-c3ccccc3)c2=O)c1C	-4.1	1.4	2.5	0.5	100*	i
CCN1C(=O)/C(=C2\SC(=S)N(NC(=O)c3ccccc3O)C2=O)c2ccccc21	-5.8	10.8	-10.2	-2.3	100*	i
O=C(CSc1ncnc2sc3c(c12)CCCC3)c1ccccc1	1.4	13.3	35.1	-0.8	i	-4.99*
O=C(Nc1ccc([N+](=O)[O-])cc1)C1CC1(c1ccccc1)c1ccccc1 (stereo unspecified)	-6.4	5.6	21.4	4.8	i	i
CCc1nc(N2CCN(C(=O)CCl)CC2)c2c3c(sc2n1)CC(C)CC3 (stereo unspecified)	17.2	11.2	16.6	6.5	i	i
CSCCC(NC(=O)c1ccccc1)C(=O)NCCCSc1ccccc1 (stereo unspecified)	-1.2	19.4	4.8	-0.2	/	i
O=c1[nH]c(SCc2nc3c(cnn3-c3ccccc3)c(=O)[nH]2)nc2ccccc12	/	2.2	/	0.5	/	i
Cc1ccc(NC(=O)Nc2c(Cl)cccc2Cl)cn1	-3.6	8.7	27.2	-1.9	i	i
COc1ccc(C(=O)NC(C)c2ccc(-n3ccnc3)cc2)cc1S(=O)(=O)N1CCOCC1 (stereo unspecified)	/	1.4	/	0.6	/	i
CCCOc1ccc(C(=O)C(CN2CCOCC2)c2ccccc2)cc1 (stereo unspecified)	79.0*	3.1	6.2	-3.5	i	i
CCOC(=O)c1c(NC(=O)/C=C/C(=O)O)sc(C)c1-c1ccc(Cl)cc1	7.5	23.7	75.2*	-1.2	i	i
CC(=O)Nc1ccc(NS(=O)(=O)c2ccc(Cl)s2)cc1	-0.8	3.8	-2.7	-4.7	i	i
CC1=NOC(=O)/C1=C/c1ccc(O)c(Br)c1	/	-4.8	/	-1.0	i	i
COc1ccc(NC(=O)CSc2nccn2Cc2ccco2)cc1OC	1.3	15.0	7.2	-1.8	i	i
COc1ccc(C(=O)Nc2ccc3oc(-c4cccc(F)c4)nc3c2)cc1OC	/	2.8	5.7	1.1	i	i
Cc1ccccc1NC(=O)N(O)C1(C#N)CCCCC1	/	4.8	/	-0.1	/	i
COC(=O)C1=C(C(=O)OC)[C@]2([C@@H]3CC=CCN[C@@H](Cc4ccccc4)C(=O)N3Cc3ccccc3)C=C[C@H]1O2	/	1.4	/	0.5	/	i
O=C(CCCCC(=O)Nc1ccc(F)cc1F)Nc1ccc(F)cc1F	133.3*	13.4	7.8	1.0	i	i
Cc1ccc(SC2=C(Sc3ccc(C)cc3)C(=O)c3ccccc3C2=O)cc1	-22.8	9.9	78.0*	-1.5	i	i
Cc1ccc(OCC(=O)NN=C2c3ccccc3-c3ccccc32)cc1	-1.7	-4.2	/	8.6*	i	i
SMILES	Beta cell apopt	MC4R antagonist	CSC inhib	MC4R barr agon	ANO1 block	ANO1 activ
CCCCOC(=O)C[N+](C)(C)CCOC1CC2CCC1(C)C2(C)C (stereo unspecified)	8.9	8.0	4.4	1.9	i	i
COc1ccc(CN2CCC(=O)N([C@H](CO)c3ccccc3)CC2)cc1	-1.3	7.0	0.2	0.0	i	-11.2*
Cc1ccc(/C=N\NC(=O)COc2ccc(C)cc2[N+](=O)[O-])cc1	-10.4	-1.7	-0.5	4.0	i	i
CCCCCCC(C)n1[nH]c(=O)cc1N (stereo unspecified)	-8.7	-0.8	-4.0	0.0	i	i
COc1cc(S(=O)(=O)N2CCn3cccc3C2C)ccc1NC(C)=O (stereo unspecified)	0.7	6.8	-17.3	-0.7	/	i
Cc1ccc(NN=C2c3ccccc3-c3ccccc32)cc1	-0.7	14.0	9.2	8.4*	i	i
O=[N+]([O-])c1cc([N+](=O)[O-])c2nonc2c1Nc1ccccc1O	-9.0	-2.3	22.5	-1.8	100*	i
C=CCc1cc(C)ccc1OCC(O)CN1CCN(c2ccccc2)CC1 (stereo unspecified)	-9.6	5.6	22.1	5.1	i	i
CCN(CC)S(=O)(=O)c1cccc(C(=O)N/N=C/c2cccc(O)c2O)c1	42.3	0.0	97.6*	-0.9	i	i
CCc1ccc(N(CC(=O)Nc2nc3ccc(C)cc3s2)S(=O)(=O)c2c(C)noc2C)cc1	/	8.8	106.4*	0.5	i	i
CC(C)Cn1c(=O)c(C(=O)Nc2ccncc2)c(O)c2ccccc21	18.5	14.1	135.4*	-0.5	i	i
COc1ccc([C@@H]2[C@@H]3C(=O)N(C(C)(C)C)C(=O)[C@@H]3[C@]3(C)C(=O)N(c4cccc(Br)c4)C(=O)N23)cc1	1.2	3.8	-5.6	-1.1	i	-10.8*
CC1(C)C(C=C(Cl)Cl)C1C(=O)Nc1ccc([N+](=O)[O-])cc1 (stereo unspecified)	96.2*	/	54.3	/	i	/
Cc1oc2c(C)c(O)ccc2c(=O)c1-c1cnn(-c2ccccc2)c1	2.5	2.9	64.0	28.6*	i	i
COc1cccc(/C=N/Nc2nc(Nc3ccccc3)nc(-n3nc(C)cc3C)n2)c1O	135.0*	9.9	46.5	-9.9	i	i
O=C(Nc1ccccc1O)c1c(O)c2c([nH]c1=O)CCCC2	5.4	3.7	/	8.1	i	i
CN1CCN(c2ccc(S(=O)(=O)N3CCCCC3)cc2NC(=O)/C=C/c2ccc(Cl)c([N+](=O)[O-])c2)CC1	/	7.6	98.4*	-2.5	i	i
COc1cc(/C=N/N=C(N)N)ccc1OCc1ccccc1Cl	20.4	7.1	62.7	6.8	100*	i
